The values that follow come from the EternaBench riboswitch data.

The test system of the data set is MS2 coat protein. Briefly: apparent Kd, MS2 coat protein; higher = weaker binding; RNA-MaP array; FMN 200 µM where present. In short, it runs like this:
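Green signal was scaled to red-channel RNA signal and control-cluster median Fmax, and the apparent Kd was taken as the median of filtered per-cluster binding-curve fits. The binding series used SNAP-549-labelled MS2 coat protein from 0.7 or 1.5 nM, doubling to 3 µM, on designs transcribed by stalled E. coli RNA polymerase on Illumina sequencing-chip clusters. Each series ran without and then with constant ligand in 100 mM Tris-HCl pH 7.5, 80 mM KCl, 4 mM MgCl2, BSA, DTT, yeast tRNA and Tween-20.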

[1] abbreviates: designed as: OFF switch for flavin mononucleotide, no ligand.
The mark [2] stands for this setting: ligand present: flavin mononucleotide, designed as: OFF switch for flavin mononucleotide.
The mark [3] stands for this setting: designed as: ON switch for flavin mononucleotide, no ligand.
The mark [4] stands for this setting: ligand present: flavin mononucleotide, designed as: ON switch for flavin mononucleotide.

A word on the apparent Kd: it is a dissociation constant that holds for the conditions of the assay. “ACAUUGAUUGUGAGGAUAUCGAUGUGAUGGUAUGUCGAGAAGGCACAUGAGGAUCACCCAUGUGGGUGUGGGCA”: the “apparent Kd” value was found to be 0.259 µM under setting [1] and 0.292 µM under setting [2].

Take “GCUAGUAUUGCAGGAUAUUGUGUUUAAUUAUGGCAAGAAGGGCAUUACAUGAGGAUCACCCAUGUUUUCCUUAGUCAUACUAGC”: the “apparent Kd” value reads like this: under setting [1], 0.00557 µM; under setting [2], 0.00663 µM.

With “GCAACGCCUGACAUGAGGAUCACCCAUGUUAGAUUGUUAUGUCAGGAUAUAGUCUAGAAACUAGACUAGAAGGGAUGUGUUGCU”, the “apparent Kd” value came out at 0.703 µM under setting [3] and 0.131 µM under setting [4].

With “GUAGCAAUCGGAGGAUAUGGGUUGAUAACAUGAGGAUCACCCAUGUUAAUACUAGAAGGCCGAUUGCUACAAGAGCGAAAGCUC”, the “apparent Kd” value stood at 0.0314 µM under setting [3] and 0.00639 µM under setting [4].

For “CUAUUAUGUGUAGGAUAUGCAUAUUAUUAUUAUGCAGAAGGACAUGAGGAUCACCCAUGUAUAUUAUUAUUAUAUAUUAUAUAU”, the “apparent Kd” value is 0.0107 µM under setting [1] and 0.0116 µM under setting [2].

With “GUAGCAUACCGAGGAUAUUCAUAUAAUAAAUAAACAUGAGGAUCACCCAUGUGGCGAAAGCCAAGGGAGAAGGCGGAAUGCUAC”, the “apparent Kd” value by setting is: under setting [3], 0.315 µM; under setting [4], 0.0264 µM.

In the case of “CUCAUGUCAGGAUAUUAAGUCCGUAGCCUAUGGCUGCAACAUGAGAAGGGACAUGAGGAUCACCCAUGUCGGGA”, the “apparent Kd” value by setting is: under setting [1], 0.0475 µM; under setting [2], 0.0767 µM.

Consider “AUUAUACAUGAGGAUCACCCAUGUAAUUAAUUAAUUAAGAUCAAGGAUAUCAGCUCGAUUAGAGCUGAGAAGGUGAUCACAUGU”, for which the “apparent Kd” value reads like this: under setting [3], 0.402 µM; under setting [4], 0.292 µM.

Regarding “AUGCUUUAUGUAGGAUAUACAUACGGUACGUAUGUAGAAGGACAUGAGGAUCACCCAUGUAAAUUAUUAUUAAAUAUCAUACAU”, the “apparent Kd” value runs as follows: under setting [1], 0.00856 µM; under setting [2], 0.0123 µM.

Take “CCCUCACAUGAGGAUCACCCAUGUUAGGAUAUCUACCAGGAGCUAUGAUUAGCCCAACGGAGAAGGAACGUGCA”: the “apparent Kd” value under setting [1] worked out at 0.0179 µM and the “apparent Kd” value under setting [2] came to 0.0174 µM.

Regarding “CAGCCCUGAGGAUAUCCCUACUUGUACAUGAGGAUCACCCAUGUUCUCCUCUGGGCUUUGGGAGAAGGCAGGUCUC”, the “apparent Kd” value by setting is: under setting [1], 0.015 µM; under setting [2], 0.0177 µM.

For the sequence “CCUUCUCGUGUCAGGAUAUCCACUCAUCGAAAUUAGGAGAAGGGACAUGAGGAUCACCCAUGUAUACAUGCCAG”, the “apparent Kd” value by setting is: under setting [1], 0.073 µM; under setting [2], 0.102 µM.

On to “AUCGUGAGAGGAUAUACAUGAGGAUCACCCAUGUUUCGAACACCAUGCGGUCAUUUGCGUAGAAGGCUCGUGCG”, for which the “apparent Kd” value under setting [1] turned out to be 0.0291 µM and the “apparent Kd” value under setting [2] was 0.0871 µM.

For “GGUCGUCACAUUAACAUGAGGAUCACCCAUGUAUAAAGACAUGAGGAUAUGCAUCCUAAUUGGAUGCAGAAGGCAUGGACGACC”, the “apparent Kd” value reads like this: under setting [3], 0.0097 µM; under setting [4], 0.00613 µM.

“GCACUGGAUGUAGGAUAUCAGGACGAUAAGUCCUGAGAAGGACAUGAGGAUCACCCAUGUAAAAUCUCACCAGUGCAUAAUAUA”: the “apparent Kd” value runs as follows: under setting [1], 0.0136 µM; under setting [2], 0.0166 µM.

As to “UCCACUGCUGAGAAGGGAUACGUGUGGUUCGCAUCAGGAUAUCGAUACAGUGCAGCAUGAGGACAUGAGGAUCACCCAUGUAUU”, the “apparent Kd” value is, setting by setting: under setting [3], 0.0246 µM; under setting [4], 0.0134 µM.

Turning to “GGCGAACGGGCUAACAUGAGGAUCACCCAUGUGGACUCAUGGUAGGAUAUGCUGUACAAAGUACAGCAGAAGGGCCGGUGAGCC”, the “apparent Kd” value turned out to be 0.142 µM under setting [3] and 0.445 µM under setting [4].

“UAGAAGUCAGGAUAUCCUGCUCGUCACUUGCGUGAUGAGUAGGAGAAGGGACAUGAGGAUCACCCAUGUAAAGC”: the “apparent Kd” value was determined as 0.0611 µM under setting [1] and 0.0495 µM under setting [2].

As for “GAAUAAUUGAUCCAUUUUUAAAACAUGAGGAUCACCCAUGUGCAGGAUAUCGAUAGUUUUAAAUUCGAGAAGGGCAAGAACUGU”, the “apparent Kd” value came to 0.128 µM under setting [1] and 0.173 µM under setting [2].

As to “CUAUUGUGAGGAUAUCAGUAGUAAUACAAUAGUAUUACUACUGAGAAGGCACAUGAGGAUCACCCAUGUUCCUU”, the “apparent Kd” value runs as follows: under setting [1], 0.0141 µM; under setting [2], 0.0328 µM.

As for “UAAGAUUAUUGAGGAUAUGGUAAUUUUUAUUAACCAGAAGGCAAACUCAACAUGAGGAUCACCCAUGUAUAAAGGGUAUUAGUU”, the “apparent Kd” value worked out at 0.068 µM under setting [1] and 0.0634 µM under setting [2].

“UGUUGUAUUACAGGAUAUCUAUUAUUUUUAGUUAGAGAAGGGUAUUCACAUGAGGAUCACCCAUGUAUAUACGAGGAAGUUGUG”: the “apparent Kd” value was found to be 0.0435 µM under setting [3] and 0.0443 µM under setting [4].

“GCUGCUUAUGAGAAGGCGAUCAUGAAACAUGAUCGAGGAUAUCAUGUAAACAUGAGGAUCACCCAUGUAUGGGUAUUAUGCAGC”: the “apparent Kd” value stood at 0.374 µM under setting [3] and 0.0376 µM under setting [4].

Turning to “CUAAAUCAUGUAGGAUAUGCAUGGCGAAGCUACGCAGAAGGACAUGAGGAUCACCCAUGUCAGUACGUCUGCGUACAGACGUUG”, the “apparent Kd” value under setting [1] is 0.0143 µM and the “apparent Kd” value under setting [2] is 0.0191 µM.
